In ChEMBL document CHEMBL3098068 (Eur J Med Chem, 2014):

Key:
[1] = biological target: Aldo-keto reductase family 1 member B1 (Rattus norvegicus) (UniProt P07943); assay: Inhibition of rat kidney NADPH-dependent aldose reductase assessed as DL-glyceraldehyde conversion to glycerol at 1 uM preincubated for 20 mins followed by NADPH addition measured after 5 mins by UV-Visible spectrophotometric analysis relative to control
Method in brief: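 Enzyme source: supernatant of rat kidney homogenized in ice-cold 50 mM potassium phosphate pH 7.4, centrifuged 12,000 rpm 30 min, stored at -80 °C. Assay mix: 0.1 M potassium phosphate pH 6.2, DL-glyceraldehyde, lithium sulphate, mercaptoethanol. Compound (1 µM in DMSO) preincubated with enzyme 20 min at 37 °C. Blank without NADPH incubated 5 min at 37 °C. NADPH added to start. A340 decrease read. %inhibition = 100-[T/C]×100.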

[2] = biological target: Aldo-keto reductase family 1 member B1 (Rattus norvegicus) (UniProt P07943); assay: (§1) Inhibition of rat kidney NADPH-dependent aldose reductase assessed as DL-glyceraldehyde conversion to glycerol preincubated for 20 mins followed by NADPH addition measured after 5 mins by UV-Visible spectrophotometric analysis
[3] = biological target: Aldo-keto reductase family 1 member B1 (Rattus norvegicus, UniProt P07943); assay: as §1

SMILES	inhibition [1] [%]	inhibition [2]	IC50 [3] [nM]
N#CC(=C\c1ccc(Cl)cc1)/C=C1\SC(=S)NC1=O	< 50	–	–
N#CC(=C\c1ccc(F)cc1)/C=C1\SC(=S)N(CC(=O)O)C1=O	< 50	–	–
CC(C)c1ccc(/C=C(C#N)/C=C2\SC(=S)N(c3ccc(C(=O)O)cc3)C2=O)cc1	< 50	–	–
COc1ccc(/C=C(C#N)/C=C2\SC(=S)NC2=O)cc1	< 50	–	–
N#CC(=C\c1ccc(F)cc1)/C=C1\SC(=S)N(c2ccc(C(=O)O)cc2)C1=O	< 50	–	–
N#CC(=C\c1cccc2ccccc12)/C=C1\SC(=S)N(c2ccc(C(=O)O)cc2)C1=O	< 50	–	–
N#CC(=C\c1cccs1)/C=C1\SC(=S)NC1=O	> 50	Dose-dependent effect	860
COc1ccc(/C=C(C#N)/C=C2\SC(=S)N(CC(=O)O)C2=O)cc1	< 50	–	–
N#CC(=C\c1ccc(C(F)(F)F)cc1)/C=C1\SC(=S)N(CC(=O)O)C1=O	< 50	–	–
N#CC(=C\c1ccccc1)/C=C1\SC(=S)N(c2ccc(C(=O)O)cc2)C1=O	> 50	Dose-dependent effect	220
Cc1ccc(/C=C(C#N)/C=C2\SC(=S)NC2=O)cc1	> 50	Dose-dependent effect	690
N#CC(=C\c1cccc2ccccc12)/C=C1\SC(=S)NC1=O	< 50	–	–
N#CC(=C\c1ccco1)/C=C1\SC(=S)NC1=O	< 50	–	–
CC(C)c1ccc(/C=C(C#N)/C=C2\SC(=S)NC2=O)cc1	< 50	–	–
N#CC(=C\c1ccc(F)cc1)/C=C1\SC(=S)NC1=O	< 50	–	–
N#CC(=C\c1ccccc1)/C=C1\SC(=S)NC1=O	< 50	–	–
CC(C)c1ccc(/C=C(C#N)/C=C2\SC(=S)N(c3ccc(CC(=O)O)cc3)C2=O)cc1	< 50	–	–
CCc1ccc(/C=C(C#N)/C=C2\SC(=S)N(c3ccc(C(=O)O)cc3)C2=O)cc1	< 50	–	–
Cc1ccc(/C=C(C#N)/C=C2\SC(=S)N(c3ccc(CC(=O)O)cc3)C2=O)cc1	< 50	–	–
N#CC(=C\c1ccco1)/C=C1\SC(=S)N(c2ccc(C(=O)O)cc2)C1=O	< 50	–	–

The remaining lines, values ahead:

inhibition [1] [%]	inhibition [2]	IC50 [3] [nM]	SMILES
< 50	–	–	N#CC(=C\c1ccc(Br)cc1)/C=C1\SC(=S)N(CC(=O)O)C1=O
< 50	–	–	N#CC(=C\c1cccc2ccccc12)/C=C1\SC(=S)N(CC(=O)O)C1=O
< 50	–	–	N#CC(=C\c1ccc(Br)cc1)/C=C1\SC(=S)N(c2ccc(C(=O)O)cc2)C1=O
< 50	–	–	COc1ccc(/C=C(C#N)/C=C2\SC(=S)N(c3ccc(CC(=O)O)cc3)C2=O)cc1
> 50	Dose-dependent effect	750	N#CC(=C\c1ccccc1)/C=C1\SC(=S)N(CC(=O)O)C1=O
< 50	–	–	Cc1ccc(/C=C(C#N)/C=C2\SC(=S)N(CC(=O)O)C2=O)cc1
< 50	–	–	N#CC(=C\c1cccs1)/C=C1\SC(=S)N(CC(=O)O)C1=O
< 50	–	–	CCc1ccc(/C=C(C#N)/C=C2\SC(=S)N(c3ccc(CC(=O)O)cc3)C2=O)cc1
< 50	–	–	N#CC(=C\c1ccc(Br)cc1)/C=C1\SC(=S)NC1=O
< 50	–	–	CCc1ccc(/C=C(C#N)/C=C2\SC(=S)N(CC(=O)O)C2=O)cc1
< 50	–	–	Cc1ccc(/C=C(C#N)/C=C2\SC(=S)N(c3ccc(C(=O)O)cc3)C2=O)cc1
< 50	–	–	CCc1ccc(/C=C(C#N)/C=C2\SC(=S)NC2=O)cc1
< 50	–	–	N#CC(=C\c1ccc(Cl)cc1)/C=C1\SC(=S)N(CC(=O)O)C1=O
< 50	–	–	COc1ccc(/C=C(C#N)/C=C2\SC(=S)N(c3ccc(C(=O)O)cc3)C2=O)cc1
< 50	–	–	CC(C)c1ccc(/C=C(C#N)/C=C2\SC(=S)N(CC(=O)O)C2=O)cc1
< 50	–	–	N#CC(=C\c1ccc(Cl)cc1)/C=C1\SC(=S)N(c2ccc(C(=O)O)cc2)C1=O
< 50	–	–	N#CC(=C\c1ccccc1)/C=C1\SC(=S)N(c2ccc(CC(=O)O)cc2)C1=O
< 50	–	–	N#CC(=C\c1cccs1)/C=C1\SC(=S)N(c2ccc(C(=O)O)cc2)C1=O
> 50	Dose-dependent effect	670	N#CC(=C\c1ccco1)/C=C1\SC(=S)N(CC(=O)O)C1=O
